Experimental data as given in PubChem BioAssay.
Records with an inconclusive call do not appear.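 How the source made its calls, unless noted: active means growth inhibition above 25% in both replicates, a cutoff set 3 SD above the mean; inconclusive means above 25% in only one replicate; inactive means the rest.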

How the values were obtained:
[1] = S. cerevisiae growth inhibition in permissive medium (OD615), pilot counter-assay for S. cerevisiae lifespan shortening project, permissive growth control (AID 705); conditions: OD615, 24 h, at 10 µM, hits give high values
Procedure, shortened: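 Timing: 24 h exposure, 30 °C / Material: Saccharomyces cerevisiae strain carrying genetically modified DeaD replicative-lifespan system / Signal: OD at 615 nm / Compound: 10 µM single dose, 0.25% DMSO / Medium: SC raffinose/galactose permissive medium / Evaluation: reduction in yeast growth (OD615)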

[2] = S. cerevisiae growth inhibition in restrictive medium, OD615, pilot screen, restrictive growth control, yeast lifespan reduction project (AID 706;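 active means growth inhibition above a set limit, 3 SD over mean compound inhibition, in both replicates, cut at about 43% in these data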;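 further: modified DeaD lifespan yeast strain shifted to restrictive glucose medium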); conditions: OD615, 48 h, at 10 µM, hits give high values
Procedure, shortened: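 System: Engineered S. cerevisiae DeaD strain | Detection: OD615 | Buffer or medium: CSMM-D glucose medium | Doses: 10 µM compound, 0.25% DMSO | Timing: 4 h pre-growth plus 48 h compound exposure, 30 °C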

[3] = doxorubicin toxicity protection in MRP-1 cells – H69AR cells, CellTiter-Glo, duplicate, MRP-1 activator project, pilot screen (AID 807;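 active means viability increase at or above a cutoff of the median across tested compounds plus 3 SD, cut at about 8.5% in these data, passing the limit was not always enough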;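 further: compound pretreatment 18-22 h then 72 h combined with doxorubicin; 0% = doxorubicin alone and 100% = vehicle without doxorubicin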); conditions: H69AR viability with doxorubicin, CellTiter-Glo luminescence; at 10 µM; hits give high values
[4] = viability of HCT116 without oncogenic beta-catenin – human colon tumor cells, pilot screen (AID 823;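 active means cell viability at or below a set limit in both duplicate runs, the limit being the all-compound median minus 4 SD, cut at about 23% in these data, passing the limit was not always enough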;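 further: 0% = wells killed by 20 µM Hyamine and 100% = untreated DMSO cell wells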); conditions: HCT116 beta-catenin knockout viability, CellTiter-Glo, 60 h; at 10 µM; hits give low values
[5] = viability of PTEN-null HCT116 cells – cell-based, HCT116 clonal line, CellTiter-Glo, pilot screen (AID 824;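 active means viability at or below 27.92% in each of two runs, the all-compound median minus 4 SD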;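 further: 0% = 20 µM Hyamine control and 100% = vehicle cell control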); conditions: HCT116 PTEN-deleted viability, 60 h, at 10 µM, hits give low values
[6] = RAM pathway blockade in budding yeast – dse1pr::URA3 reporter, 5-FOA selection, pilot screen (AID 869;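 active means inhibition over a set limit, the all-compound mean plus 3 SD, in both replicate runs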;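 further: 0% = DMSO wells with no growth and 100% = 10 µM 1-NA-PP1 with full growth; RAM network block rescues cells from 5-FOA so hits raise OD615 growth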); conditions: S. cerevisiae dse1pr::URA3 5-FOA growth, OD615, 2 d; at 10 µM; hits give high values; strain carries analog-sensitive mutant Cbk1 kinase
[7] = RAM signaling pathway blockade in yeast – S. cerevisiae, Pdr1DBD-CYC8 efflux-inhibited sensitized strain, primary screen (AID 1298;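 active means RAM network inhibition above 8.4% in each of two replicates, 3 SD over the compound average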;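 further: 0% = DMSO untreated cells without growth and 100% = 10 µM 1-NA-PP1 full growth; higher means more yeast growth rescued from 5-FOA killing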); conditions: S. cerevisiae cbk1-as DSE1-URA3 strain, 5-FOA growth OD615, 2 d; at 50 µM; hits give high values

COc1cccc(C(=O)NCC(c2cccnc2)N2CCN(c3ccccc3OC)CC2)c1 (configuration not stated)
inactive: growth inhibition [1] 1.37% | growth inhibition [2] -13.1% | viability increase [3] -2.58% | viability [4] 84.3% | viability [5] 78% | inhibition [6] 1.87% | RAM network inhibition [7] 1.46%

CCC(=O)c1ccc(OCC(=O)Nc2nn3cnnc3s2)cc1
inactive: growth inhibition [1] -2.54% | growth inhibition [2] 8.22% | viability increase [3] 1% | viability [4] 104% | viability [5] 102% | inhibition [6] 1.27% | RAM network inhibition [7] 6.32%

CCOc1ccccc1NC(=O)Cn1cnc2c(nnn2-c2cccc(OC)c2)c1=O
inactive: growth inhibition [1] -2.45% | growth inhibition [2] -1.71% | viability increase [3] -1.23% | viability [4] 87.2% | viability [5] 73.3% | inhibition [6] 3.82% | RAM network inhibition [7] 4.89%

O=C(Cn1cc2c(n1)CCCC2)N1CCOCC1
inactive: growth inhibition [1] -13.2% | growth inhibition [2] -4.99% | viability increase [3] -0.03% | viability [4] 99.4% | viability [5] 108% | inhibition [6] 0.095% | RAM network inhibition [7] 6.94%

C=CCNc1ncnc2c1cnn2-c1cccc(C)c1
inactive: growth inhibition [1] 8.9% | growth inhibition [2] 1.8% | viability increase [3] -1.03% | viability [4] 101% | viability [5] 98.5% | inhibition [6] 3.21% | RAM network inhibition [7] 0.06%

CCCn1c(CCNC(=O)c2cccs2)nc2ccccc21
inactive: growth inhibition [1] -1.19% | growth inhibition [2] 4.79% | viability increase [3] -0.97% | viability [4] 94.9% | viability [5] 91.5% | inhibition [6] 1.37% | RAM network inhibition [7] 4.94%

O=C(CN(Cc1ccccc1)S(=O)(=O)c1ccccc1)NC1CC1
inactive: growth inhibition [1] -4.36% | growth inhibition [2] 11.6% | viability increase [3] -1.25% | viability [4] 102% | viability [5] 96% | inhibition [6] -0.45% | RAM network inhibition [7] 0.45%

COc1ccc2ccccc2c1C1CC(=O)N2CN(C3CCCCC3)CSC2=C1C#N (configuration not stated)
inactive: growth inhibition [1] 2.87% | growth inhibition [2] 25.4% | viability increase [3] -4.9% | viability [4] 81.3% | viability [5] 76.4% | inhibition [6] 2.05% | RAM network inhibition [7] 4.86%

C=C(C)Cc1c(C)nc(-c2ccccc2)[nH]c1=O
inactive: growth inhibition [1] -14% | growth inhibition [2] -14.1% | viability increase [3] 0.87% | viability [4] 99.7% | viability [5] 98.5% | inhibition [6] 1.76% | RAM network inhibition [7] 1.46%

CC(=O)CCC(=O)NCCc1ccccc1F
inactive: growth inhibition [1] -5.29% | growth inhibition [2] 9.55% | viability increase [3] 0.02% | viability [4] 94.8% | viability [5] 97.2% | inhibition [6] 0.02% | RAM network inhibition [7] 0.25%

CC1=Nc2ccc(C)cc2N(Cc2ccccc2)C(=O)C1
inactive: growth inhibition [1] -10.2% | growth inhibition [2] -5.19% | viability increase [3] 0.47% | viability [4] 101% | viability [5] 93.8% | inhibition [6] 0.545% | RAM network inhibition [7] 2.83%

O=C(CN1CCN(C2CCCCC2)CC1)c1ccc2cc[nH]c2c1
inactive: growth inhibition [1] 5.4% | growth inhibition [2] 2.7% | viability increase [3] -3.56% | viability [4] 94% | viability [5] 85.7% | inhibition [6] 1.9% | RAM network inhibition [7] -1.26%

CCOc1ccc(N2CC(C(=O)NCCC3=CCCCC3)CC2=O)cc1 (configuration not stated)
inactive: growth inhibition [1] -1.23% | growth inhibition [2] -18.5% | viability increase [3] 0.15% | viability [4] 99.6% | viability [5] 93.8% | inhibition [6] 0.36% | RAM network inhibition [7] 3.96%

CCOC(=O)Cn1c(=O)oc2cc(S(=O)(=O)Nc3c(C)cc(C)cc3C)ccc21
inactive: growth inhibition [1] -11.4% | growth inhibition [2] -14.1% | viability increase [3] -2.56% | viability [4] 94.5% | viability [5] 95.3% | inhibition [6] 0.86% | RAM network inhibition [7] 4.9%

O=C(CN1CCOc2ccccc21)N1CCC(Cc2ccccc2)CC1
inactive: growth inhibition [1] -3.59% | growth inhibition [2] 21.2% | viability increase [3] -3.42% | viability [4] 88% | viability [5] 95.1% | inhibition [6] 1.46% | RAM network inhibition [7] 8.63%

COc1ccc(OC)c(C2NC(=O)NC(C)=C2C(=O)Nc2ccc(C)cc2C)c1 (configuration not stated)
inactive: growth inhibition [1] -7.68% | growth inhibition [2] 4.14% | viability increase [3] 0.67% | viability [4] 101% | viability [5] 100% | inhibition [6] 1.77% | RAM network inhibition [7] 2.4%

CCOc1ccccc1C1CC(c2ccccc2)Nc2nc(N)nn21 (configuration not stated)
inactive: growth inhibition [1] -1.36% | growth inhibition [2] 8.93% | viability increase [3] -1.31% | viability [4] 97.2% | viability [5] 88.2% | inhibition [6] 2.27% | RAM network inhibition [7] 2.72%

Cc1cc(C)n(-c2nc3ccccc3c3nc(C)nn23)n1
inactive: growth inhibition [1] -10.5% | growth inhibition [2] -2.51% | viability increase [3] -0.57% | viability [4] 104% | viability [5] 101% | inhibition [6] 0.195% | RAM network inhibition [7] 4.75%

COc1nc(NCCC2=CCCCC2)nc(OC)n1
inactive: growth inhibition [1] -12.2% | growth inhibition [2] 2.74% | viability increase [3] 2.72% | viability [4] 98.6% | viability [5] 99.4% | inhibition [6] 0.235% | RAM network inhibition [7] 3.01%

CC(=O)c1cccc(NC(=O)c2c(F)c(F)c(F)c(F)c2F)c1
inactive: growth inhibition [1] -4.19% | growth inhibition [2] 6.79% | viability increase [3] -7.13% | viability [4] 95% | viability [5] 88.4% | inhibition [6] 1.01% | RAM network inhibition [7] -0.87%

Cc1ccccc1-c1nc(CS(=O)CC(=O)NCCN2CCOCC2)c(C)o1 (configuration not stated)
inactive: growth inhibition [1] 0.43% | growth inhibition [2] 1.41% | viability increase [3] -1.4% | viability [4] 101% | viability [5] 91.2% | inhibition [6] 1.11% | RAM network inhibition [7] 9.97%

CCCCS(=O)CC(COc1ccc(Cl)cc1)OC(=O)c1ccccc1 (configuration not stated)
inactive: growth inhibition [1] -11.8% | growth inhibition [2] -9.18% | viability increase [3] 3.23% | viability [4] 76.1% | viability [5] 86.2% | inhibition [6] 0.42% | RAM network inhibition [7] 5.86%

COC(=O)c1ccc(C2C(C(C)=O)=C(C)Nc3ncnn32)cc1 (configuration not stated)
inactive: growth inhibition [1] -8.45% | growth inhibition [2] 9.82% | viability increase [3] -1.07% | viability [4] 108% | viability [5] 98.7% | inhibition [6] 1.9% | RAM network inhibition [7] 2.09%

COc1cccc(C2c3c(oc4cc(C)c(C)cc4c3=O)C(=O)N2CCCN(C)C)c1 (configuration not stated)
inactive: growth inhibition [1] -8.88% | growth inhibition [2] 0.12% | viability increase [3] -3.94% | viability [4] 93.6% | viability [5] 94.6% | inhibition [6] 0.885% | RAM network inhibition [7] 1.83%

Cc1ccccc1C(=O)Nc1ccc2nc3n(c(=O)c2c1)CCC3
inactive: growth inhibition [1] -2.17% | growth inhibition [2] 0.31% | viability increase [3] 0.79% | viability [4] 106% | viability [5] 104% | inhibition [6] 0.085% | RAM network inhibition [7] 4.34%

COc1cccc(C2NC(=O)NC(C)=C2C(=O)OCCSC)c1OC (configuration not stated)
inactive: growth inhibition [1] -3.21% | growth inhibition [2] -16.4% | viability increase [3] -0.87% | viability [4] 93.7% | viability [5] 90.6% | inhibition [6] 1.07% | RAM network inhibition [7] 2.02%

Cc1cc(NC(=O)NC2(C(F)(F)F)Oc3ccc(Cl)cc3O2)no1 (configuration not stated)
inactive: growth inhibition [1] -3.33% | growth inhibition [2] -23% | viability increase [3] -5.78% | viability [4] 32.6% | viability [5] 42.5% | inhibition [6] 3.26% | RAM network inhibition [7] 7.87%

Cn1c(NC(=O)CC(C)(C)C)cc(=O)n(C)c1=O
inactive: growth inhibition [1] -2.31% | growth inhibition [2] -7.82% | viability increase [3] -0.07% | viability [4] 104% | viability [5] 105% | inhibition [6] 3.15% | RAM network inhibition [7] -1.17%

CCC(=O)Nc1nc2c(OC)ccc(C)c2s1
inactive: growth inhibition [1] -17.7% | growth inhibition [2] -14.1% | viability increase [3] -5.96% | viability [4] 96.4% | viability [5] 92.2% | inhibition [6] 0.225% | RAM network inhibition [7] 1.37%

O=S(=O)(CCc1nnc(-c2ccccc2)o1)c1ccc2ccccc2c1
inactive: growth inhibition [1] -16.3% | growth inhibition [2] -6.19% | viability increase [3] -1.86% | viability [4] 89.8% | viability [5] 91.8% | inhibition [6] 1.96% | RAM network inhibition [7] 10.4%

Cc1ccc(-c2n[nH]c(=S)n2C)cc1
inactive: growth inhibition [1] -2.22% | growth inhibition [2] 11.2% | viability increase [3] -1.46% | viability [4] 97.5% | viability [5] 101% | inhibition [6] 2.21% | RAM network inhibition [7] 3.7%

CCOC(=O)CSc1nnc(CSc2nc3sc4c(c3c(=O)[nH]2)CCC4)n1C
inactive: growth inhibition [1] -5.48% | growth inhibition [2] 4.33% | viability increase [3] -2% | viability [4] 98.4% | viability [5] 107% | inhibition [6] 0.35% | RAM network inhibition [7] 6.56%

CCOc1ccccc1NC(=O)CN1C(=O)COc2ccc(Cl)cc21
inactive: growth inhibition [1] -16.8% | growth inhibition [2] -11.8% | viability increase [3] -1.27% | viability [4] 91.7% | viability [5] 84.2% | inhibition [6] 4.02% | RAM network inhibition [7] 5.69%

Cc1cc(Nc2ccc(F)cc2C)n2ncnc2n1
inactive: growth inhibition [1] -3.29% | growth inhibition [2] -0.445% | viability increase [3] 0.05% | viability [4] 108% | viability [5] 101% | inhibition [6] 1.8% | RAM network inhibition [7] 5.54%

COc1ccccc1Nc1cc(C(=O)NCCCN2CCOCC2)c2ccccc2n1
inactive: growth inhibition [1] -7.99% | growth inhibition [2] -0.795% | viability increase [3] -3.47% | viability [4] 89.1% | viability [5] 91.4% | inhibition [6] 0.455% | RAM network inhibition [7] 0.58%

CCCC1(C(=O)O)NC(c2cccc(OC)c2O)C2C(=O)N(c3ccccc3)C(=O)C21 (configuration not stated)
inactive: growth inhibition [1] -0.085% | growth inhibition [2] -4.29% | viability increase [3] -0.36% | viability [4] 96.4% | viability [5] 97.4% | inhibition [6] 0.49% | RAM network inhibition [7] -0.78%
